# Calb FLC – C. albicans growth modulation with fluconazole | C. albicans CaCi-2 (fluconazole-resistant clinical isolate) + fluconazole, Alamar Blue growth, 48 h | 0.57% of 300,000 active | growth inhibition, % (test concentration not listed) | AID 1979;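 active = growth inhibition above about 58% in most replicates, limit read from the data, passing the limit was not always enough; inconclusive = exactly half the replicates above a set limit; inactive = most replicates below a set limit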;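 note: all wells also contain fluconazole at 8 µg/ml as a sub-toxic cotreatment; 0% = median of DMSO wells and 100% = median of geldanamycin control wells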
# proCasp3 act – activates human procaspase-3 | recombinant procaspase-3 D3A, Ac-DEVD-pNA absorbance 405 nm | activation, % at 8.5 µM | 0.11% of 330,000 active | AID 463141;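 active = activation above the mean of all tested compounds plus 3 SD, cut at about 21% in these data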;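 note: 0% = DMSO alone and 100% = DMSO wells spiked with extra 5 µM PC-3 D3A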
# Target sequence (P42574 whole entry D9A/D28A/D175A): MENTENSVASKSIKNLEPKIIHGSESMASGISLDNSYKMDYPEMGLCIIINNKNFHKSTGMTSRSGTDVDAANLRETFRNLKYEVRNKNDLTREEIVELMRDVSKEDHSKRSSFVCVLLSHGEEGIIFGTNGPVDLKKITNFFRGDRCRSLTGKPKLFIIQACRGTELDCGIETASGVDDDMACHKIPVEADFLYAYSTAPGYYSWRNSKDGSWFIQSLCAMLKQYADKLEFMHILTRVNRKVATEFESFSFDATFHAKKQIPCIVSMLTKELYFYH
#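 Technique: 405 nm absorbance of p-nitroaniline, reads at 0 and 120 min; Test system: Procaspase-3 D3A mutant; Incubation: 1 h enzyme-compound preincubation, then 2 h substrate reaction, 25 °C; Repeats: singlicate, each compound tested once; Benchmarks: low control DMSO wells, high control DMSO plus 5 µM PC-3 D3A.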
# proCasp7 act – counter-screen for procaspase-3 activators: activators of human procaspase-7. P55210. activation, % at 8.5 µM. recombinant procaspase-7, Ac-DEVD-pNA absorbance 405 nm; D23A/D198A/D206A triple mutant, cannot self-cleave; scale: DMSO 0, 5 µM enzyme 100. 0.093% of 330,000 active;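 active = percent activation above the screen-wide mean plus 3 SD, cut at about 25% in these data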
# Target sequence (P55210 whole entry D23A/D198A/D206A): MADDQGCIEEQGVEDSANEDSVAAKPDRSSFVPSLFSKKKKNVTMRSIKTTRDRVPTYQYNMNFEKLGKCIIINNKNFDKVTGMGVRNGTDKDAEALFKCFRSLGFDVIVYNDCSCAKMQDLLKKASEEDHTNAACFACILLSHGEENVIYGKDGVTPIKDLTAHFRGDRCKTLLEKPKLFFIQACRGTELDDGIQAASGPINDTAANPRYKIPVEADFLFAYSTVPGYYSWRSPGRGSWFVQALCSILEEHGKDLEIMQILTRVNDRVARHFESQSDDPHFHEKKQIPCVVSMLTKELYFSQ
#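 Assay system: Uncleavable procaspase-7 mutant enzyme; Input: 2 µM procaspase-7 mutant as dispensed; Also added: DEVD-pNA substrate; Medium: Zinc-free HEPES pH 7.4 with 300 mM NaCl, 0.01% Triton X-100; Timing: 1 h compound preincubation, 2 h substrate cleavage, 25 °C; Measured by: Epi-absorbance of released pNA at 405 nm, two timepoints.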
# FXN GAA850 act – increases GAA850 frataxin promoter reporter activity. activation, % at 6 µM. HEK293 lucGAA850 FXN promoter luciferase reporter, 24 h; percent of 10 µM SAHA response. 0.56% of 360,000 active;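 active = activation above the average of all compounds screened plus 3 SD, cutoff fixed separately per campaign, cut at about 7.5% in these data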;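 note: 0% = DMSO wells and 100% = 10 µM SAHA wells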
# HIF act – HIF pathway transcriptional activation | 0.32% of 300,000 active | activation, % at 7.5 µM (by protocol) | U2OS HRE-luciferase reporter, luminescence; normalized: DMSO 0%, desferrioxamine 100% | AID 1910;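 active = mean activation of at least 10% of the iron chelator positive control signal, with at least half of replicates also reaching 10%; inconclusive = mean and replicate majority disagree about reaching 10%; inactive = mean and most replicates under 10%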
# Neddylation inh – blocks human cullin neddylation; P61081+Q13564; TR-FRET cullin neddylation, biochemical; inhibition, % at 25 µM; 0.58% of 360,000 active; in the data active = inhibition above about 36%
# * hit, by the source's call; ? = inconclusive; . = no result given. An excerpt weighted towards active compounds, which were near 1.9% of everything screened.
SMILES,Calb FLC,proCasp3 act,proCasp7 act,FXN GAA850 act,HIF act,Neddylation inh
Cc1cccc(C(=O)Nc2ccc(C(=O)/C=C/c3cccnc3)cc2)c1,10,-4,8,15*,5,-39
CC(C(=O)Nc1ccc(S(=O)(=O)N2CCCC2)cc1)N(C)CC(=O)Nc1cccc(F)c1 (stereo not drawn),.,4,-2,-1,.,-12
Cc1cc(C)n2c(=O)c3ccc(Cl)cc3nc2c1C#N,21,-25,-42,0,-1,37
COc1cccc(-c2cc(C(=O)NC3CCCC3)c3ccccc3n2)c1,1,3,-1,0,0,11
COc1ccc(C(=O)/C=C/C(=O)N(CC(=O)NC2CCCCC2)CC2CCCO2)c(O)c1 (stereo not drawn),47,-2,0,5,16*,17
NC(=O)c1ccc(Nc2nnc(-c3ccc(O)cc3)c3ccccc23)cc1,85*,1,8,2,0,.
CC(C)(C)c1ccc(C(=O)NNc2ccc(F)cc2F)cc1,87*,-6,0,0,0,3
CC(=O)N(C(C)=O)c1ncn(C)c1S(=O)(=O)Nc1ccccc1,.,.,.,1,.,-5
C/C(=N\NC(=O)c1cc(-c2cccnc2)nc2ccccc12)c1ccccc1O,-15,-16,-2,-5,18*,2
COc1cc(C(=O)Nc2sc(C)c(C)c2C(=O)O)cc(OC)c1OC,-9,-6,-9,1,165*,28
O=C(NNC(=S)NC(=O)c1ccc(Br)cc1)c1ccc([N+](=O)[O-])cc1,87*,-7,-6,1,1,-25
CC(C)=CCc1cc2c(=O)c3c(O)c4c(cc3oc2c(O)c1O)OC(C)C4(C)C (stereo not drawn),95*,5,9,.,3,.
CSc1cc(-c2ccccc2)n(C)c(=O)c1C#N,104*,-4,14,1,0,-19
COCCn1c(C)cc(/C=N/NC(=O)c2cc3ccccc3cc2O)c1C,.,12,-2,1,.,50*
Cc1cc(=O)oc2cc(OCC(=O)NCCCn3ccnc3)ccc12,-10,3,4,2,0,27
Cc1ccc(-c2cc(-c3ccc(Cl)cc3)c(C#N)c(N)n2)o1,17,-2,-12,-1,-1,48*
c1ccc(-c2nnc3sc(-c4ccncc4)nn23)cc1,-1,-3,-5,2,0,-16
O=C(C[n+]1ccn(CCCNP2(=O)C=C(c3ccccc3)OC(c3ccccc3)=C2)c1)c1cccs1,50,-5,-1,2,101*,-21
Cc1cccc(NS(=O)(=O)c2ccc(C(C)(C)C)cc2)n1,0,9,13,1,-10,35
Cc1[nH]n(C(N)=S)c(=O)c1N=Nc1ccc(S(=O)(=O)N2CCCCCC2)cc1,104*,-7,8,-1,0,-62
CN(C(=O)c1ccc(NC(=O)Cc2cccc(NC(=O)C3CCN(C(=O)C4CC4)CC3)c2)cc1)C1CC1,.,.,.,0,.,-11
O=C(C[C@H]1CC[C@H]2[C@@H](COC[C@@H](O)CN2Cc2cc(F)ccc2F)O1)NCc1ccc(Cl)cc1,.,.,.,.,.,-12
CCCc1ccc(C(=O)NNc2ccc(F)cc2)cc1,77*,-9,2,2,0,-5
O=c1ccn(-c2cccc(C(F)(F)F)c2)nc1-c1ccn(-c2cccc(Cl)c2)n1,-3,-9,9,11*,0,-24
CC1(C)CC(=O)C2=C(C1)OC1=C(C(=O)CC(C)(C)C1)C2c1cc([N+](=O)[O-])cc([N+](=O)[O-])c1O,91*,-3,-2,2,0,-18
SMILES,Calb FLC,proCasp3 act,proCasp7 act,FXN GAA850 act,HIF act,Neddylation inh
COc1ccc(/C=N/Nc2nnc(-c3ncc[nH]3)c3ccccc23)cc1,-8,7,-3,0,4,3
CCC(=O)NC(c1ccco1)c1cc(Cl)c2cccnc2c1OC (stereo not drawn),.,8,11,1,.,5
COC(=O)Nc1ccc(=O)n(Cc2c(Cl)cccc2Cl)c1,59,3,2,-1,175*,32
COc1ccc(CCNC(=O)C(=O)c2cn(CC(=O)N3CCCC3)c3ccccc23)cc1,.,.,.,1,.,-14
CC(C)NC(=O)Cn1nnc(-c2ccccc2)c1COc1ccc2ccccc2c1,.,.,.,0,.,-8
CC(=O)NC1CC2CCCC(C1)N2C(=O)Nc1cccc(C(C)=O)c1 (stereo not drawn),.,.,.,4,.,4
CCC(=O)N1CCCC(C)(C(=O)Nc2ccc(C)c(C)c2)C1 (stereo not drawn),.,.,.,0,.,7
O=C(Cc1ccccn1)c1ccncc1,.,.,.,-1,.,-4
CC1(C(=O)NCc2ccc(C(F)(F)F)cc2)CCN1Cc1ccc(-c2ccccc2)o1 (stereo not drawn),.,.,.,3,.,-7
CCOC(=O)C(=NCCCN1CCOCC1)NNc1cccc(C(F)(F)F)c1,129*,5,3,0,-2,7
O=C(c1cc(COc2cccc3cnccc23)on1)N1CCCC(CCCO)C1 (stereo not drawn),5,1,0,-7,1,45*
Clc1ccc(C2=NN(c3ccccc3)C(c3ccco3)C2)cc1 (stereo not drawn),-12,-18,-25,2,0,.
C[C@@H]1CC=C[C@H]2[C@H]1C(=O)N(Cc1ccccc1)[C@H]2c1ccc(/C=C/c2ccccc2)cc1F,-5,-7,6,0,-17,42*
O=C(NNC(=O)c1cccnc1SCc1cccc([N+](=O)[O-])c1)c1ccc(F)cc1,13,4,3,-5,1,-14
OC[C@@H]1CN(Cc2ccncc2)C[C@H](n2cnc3c(N4CCCC4)ncnc32)O1,.,.,.,0,.,6
Cc1cc(=O)c2c([nH]1)c(C)cc1[nH]c(C)c(C)c12,.,2,10,-1,.,43*
COc1ccc(-c2cc(-c3c(O)c(OC)c4occc4c3OC)[nH]n2)cc1,102*,-4,-8,-1,1,10
CC(C)(C)C(=O)c1c(N)[nH]c(C(=O)c2ccccc2)c1-c1ccc(C(F)(F)F)cc1,.,.,.,.,.,-5
COc1ccc2c(c1)c(/C=C/c1cc[n+](C)cc1)cn2C,81*,-4,-22,1,-1,-96
CCc1ccccc1NC(=O)CNC(=O)c1cc(C2CC2)nc2c1cnn2C(C)C,.,8,10,1,.,60*
O=C(c1ccc(Cl)cc1Cl)N1CCN(c2ccc(N3CCOCC3)nn2)CC1,2,-3,7,0,?,52*
Cc1ccc(Cc2cnc(N3C(=N)SC(C)C3=O)s2)cc1 (stereo not drawn),82*,10,4,2,0,-7

# Screening data from PubChem.
